≈ marks a conversion by molar mass, not a printed value.
Key:
Mus musculus [1] = assay: Hypolipidemic activity in CF1 mouse assessed as serum cholesterol level at 150 mg/kg/day administered for 16 days measured on day 9 relative to control; format: functional
How it was run: (§1)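 Male CF1 mice (28 g) were dosed daily for 16 days, with drug suspended in 1% carboxymethylcellulose. On days 9 and 16 blood was drawn from the tail vein and serum spun at 3000 g for 3 min. Total cholesterol was measured by the Liebermann-Burchard reaction and triglyceride by a commercial kit. Results are percent of vehicle control, n = 6, mean ± SD, Student's t-test.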

Mus musculus [2] = assay: Hypolipidemic activity in CF1 mouse assessed as serum triglyceride level at 150 mg/kg/day administered for 16 days measured on day 16 relative to control
Mus musculus [3] = assay: Hypolipidemic activity in CF1 mouse assessed as serum triglyceride level at 150 mg/kg/day administered for 16 days measured on day 16 relative to control; format: functional; how it was run: as §1
KB = assay: Cytotoxicity against human KB cells after 3 days by trypan blue exclusion technique; format: functional; details: 72 h, read-out: ED50 (the source's name)
How it was run: (§2)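 Tumor cells were mixed on day 0 with sterile drug at 1–100 µg/ml (from 1 mM stock in 0.05% Tween 80 water) in growth medium, 1 ml final. Cells were counted on day 3, while growth was still logarithmic. The concentration killing 50% of cells was read from a semilog plot.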

SW480 = assay: Cytotoxicity against human SW480 cells after 3 days by trypan blue exclusion technique; format: functional; details: SW480, 72 h, read-out: ED50 (the source's name); how it was run: as §2
[4] = Cytotoxicity against human EH118MG cells after 3 days by trypan blue exclusion technique; format: functional; details: 72 h, read-out: ED50 (the source's name); how it was run: as §2
[5] = Cytotoxicity against human HeLaS3 cells after 3 days by trypan blue exclusion technique; format: functional; details: HeLa S3, 72 h, read-out: ED50 (the source's name); how it was run: as §2
[6] = Cytotoxicity against human TMOLT3 cells after 3 days by trypan blue exclusion technique; format: functional; details: MOLT-3, 72 h, read-out: ED50 (the source's name); how it was run: as §2
L1210 = assay: Cytotoxicity against mouse L1210 cells after 3 days by trypan blue exclusion technique; format: functional; details: L1210, 72 h, read-out: ED50 (the source's name); how it was run: as §2
[7] = Cytotoxicity against human MB9812 cells after 3 days by trypan blue exclusion technique; format: functional; details: MB9812, 72 h, read-out: ED50 (the source's name); how it was run: as §2
[8] = Cytotoxicity against human TE-418 cells after 3 days by trypan blue exclusion technique; format: functional; details: TE-418, 72 h, read-out: ED50 (the source's name); how it was run: as §2
Ehrlich = assay: In vivo antineoplastic activity against mouse Ehrlich ascite carcinoma cells xenografted in CF1 mouse assessed as inhibition of tumor growth at 8 mg/kg/day after 9 days relative to control; format: functional; details: 216 h
How it was run: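 On day 0, CF1 male mice (ca. 25 g) received 2 × 10^6 Ehrlich ascites cells ip in isotonic saline. Drug in 0.05% Tween 80 water was given at 8 mg/kg/day on days 1–9. On day 10 ascites fluid was collected, and volume and packed-cell volume per animal were used to calculate percent tumor growth inhibition; n = 6, mean ± SD.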

Mus musculus [9] = assay: Hypolipidemic activity in CF1 mouse assessed as serum cholesterol level at 8 mg/kg/day, ip administered for 16 days measured on day 9 relative to control; format: functional; details: route intraperitoneal; how it was run: as §1
Mus musculus [10] = assay: Hypolipidemic activity in CF1 mouse assessed as serum cholesterol level at 8 mg/kg/day, ip administered for 16 days measured on day 16 relative to control
Mus musculus [11] = assay: Antiinflammatory activity against CF1 mouse assessed as inhibition of carrageenan-induced paw edema at 8 mg/kg/day, ip administered 30 mins before carrageenan challenge measured after 3 hrs relative to control; format: functional; details: route intraperitoneal
How it was run: (§3)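 CF1 male mice (ca. 25 g) got drug ip in 0.05% Tween 80 water twice, 3 h and 30 min before 0.2 ml of 1% carrageenan in 0.9% saline was injected into the right hind plantar surface. The left foot got saline as baseline. After 3 h both feet were cut off at the ankle and paw weight gain was compared; results are percent inhibition, n = 6, mean ± SD.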

Mus musculus [12] = assay: Hypolipidemic activity in CF1 mouse assessed as serum cholesterol level at 8 mg/kg/day, ip administered for 16 days measured on day 16 relative to control; format: functional; details: route intraperitoneal; how it was run: as §1
Mus musculus [13] = assay: Toxicity in CF1 mouse assessed as change in food consumption at 8 mg/kg/day administered in multiple doses for 16 days; format: organism-based; details: in vivo, 384 h
How it was run: (§4)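 During 16 days of multiple ip dosing at 8 mg/kg/day, mice were watched for body weight loss, food consumption, and behavioral, CNS and motor activity.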

Mus musculus [14] = assay: Toxicity in CF1 mouse assessed as behavioral changes at 8 mg/kg/day administered in multiple doses for 16 days; format: organism-based; details: in vivo, 384 h; how it was run: as §4
Mus musculus [15] = assay: Toxicity in CF1 mouse assessed as body weight loss at 8 mg/kg/day administered in multiple doses for 16 days; format: organism-based; details: in vivo, 384 h; how it was run: as §4
Mus musculus [16] = assay: Toxicity in CF1 mouse assessed as change in CNS and motor activity at 8 mg/kg/day administered in multiple doses for 16 days; format: organism-based; details: in vivo, 384 h; how it was run: as §4
Mus musculus [17] = assay: Antiinflammatory activity against CF1 mouse assessed as inhibition of carrageenan-induced paw edema at 10 mg/kg administered 30 mins before carrageenan challenge measured after 3 hrs relative to control; format: functional; how it was run: as §3
Mus musculus [18] = assay: Antiinflammatory activity against CF1 mouse assessed as inhibition of carrageenan-induced paw edema at 50 mg/kg administered 30 mins before carrageenan challenge measured after 3 hrs relative to control; format: functional; how it was run: as §3

Compound	EC50 (KB) [µg/mL]	EC50 (SW480) [µg/mL]	EC50 [4] [µg/mL]	EC50 [5] [µg/mL]	EC50 [6] [µg/mL]	EC50 (L1210) [µg/mL]	EC50 [7] [µg/mL]	EC50 [8] [µg/mL]	inhibition in vivo at 8 mg/kg/day (Ehrlich) [%]	Activity (Mus musculus [9]) [%]	Activity (Mus musculus [10]) [%]	inhibition in vivo at 8 mg/kg/day (Mus musculus [11]) [%]	Activity (Mus musculus [12]) [%]	also measured
CCOC(=O)C(C)(C)Oc1ccc(Cl)cc1 [CLOFIBRATE]														Activity (Mus musculus [1]): 88%; Activity (Mus musculus [2]): 75%; Activity (Mus musculus [3]): 75%
Nc1ccn([C@@H]2O[C@H](CO)[C@@H](O)[C@@H]2O)c(=O)n1 [CYTARABINE]	2.84 (≈ 11.7 µM)	3.42 (≈ 14.1 µM)	1.88 (≈ 7.73 µM)	2.13 (≈ 8.76 µM)	2.67 (≈ 11 µM)	2.76 (≈ 11.3 µM)	4.6 (≈ 18.9 µM)							
O=c1[nH]cc(F)c(=O)[nH]1 [FLUOROURACIL]	1.25 (≈ 9.61 µM)	3.09 (≈ 23.8 µM)	1.28 (≈ 9.84 µM)	2.47 (≈ 19 µM)	2.14 (≈ 16.5 µM)	1.41 (≈ 10.8 µM)	5.64 (≈ 43.4 µM)							
COc1cc([C@H]2Oc3cc(-c4cc(=O)c5c(O)cc(O)cc5o4)ccc3O[C@@H]2CO)ccc1O [HYDNOCARPIN]	1.15 (≈ 2.48 µM)	2 (≈ 4.31 µM)	2.59 (≈ 5.58 µM)	2.02 (≈ 4.35 µM)	2.94 (≈ 6.33 µM)	3.65 (≈ 7.86 µM)	8.18 (≈ 17.6 µM)	2.14 (≈ 4.61 µM)	84.8	83	62	42	62	
COc1cc(/C=C(\CO)c2cc([C@H]3Oc4cc(-c5cc(=O)c6c(O)cc(O)cc6o5)ccc4O[C@@H]3CO)cc(OC)c2O)ccc1O [HYDNOWIGHTIN]	1.96 (≈ 3.05 µM)	2.38 (≈ 3.7 µM)	5.02 (≈ 7.81 µM)	3.01 (≈ 4.68 µM)	4.33 (≈ 6.74 µM)	3.07 (≈ 4.78 µM)	7.49 (≈ 11.7 µM)	2.5 (≈ 3.89 µM)	12.1	80	59	24	59	Activity (Mus musculus [13]): Non-toxic; Activity (Mus musculus [14]): Non-toxic; Activity (Mus musculus [15]): Non-toxic; Activity (Mus musculus [16]): Non-toxic
NC(=O)NO [HYDROXYUREA]	5.29 (≈ 69.6 µM)	4.79 (≈ 63 µM)	2.27 (≈ 29.8 µM)	1.96 (≈ 25.8 µM)	3.18 (≈ 41.8 µM)	2.67 (≈ 35.1 µM)	7.37 (≈ 96.9 µM)	7.54 (≈ 99.1 µM)						
COc1ccc2c(c1)c(CC(=O)O)c(C)n2C(=O)c1ccc(Cl)cc1 [INDOMETHACIN]														inhibition in vivo at 10 mg/kg (Mus musculus [17]): 78%
COc1cc([C@@H]2c3c(oc4cc(O)cc(O)c4c3=O)-c3cc(O)c(O)cc3[C@@H]2CO)ccc1O [NEOHYDNOCARPIN]	1.06 (≈ 2.28 µM)	2.03 (≈ 4.37 µM)	4.07 (≈ 8.76 µM)	2.12 (≈ 4.56 µM)	3.05 (≈ 6.57 µM)	3.29 (≈ 7.08 µM)	4.53 (≈ 9.75 µM)	2.49 (≈ 5.36 µM)	43.1	85	79	6	79	
CCCCC1C(=O)N(c2ccccc2)N(c2ccccc2)C1=O [PHENYLBUTAZONE]														inhibition in vivo at 50 mg/kg (Mus musculus [18]): 47%

Source: ChEMBL document CHEMBL1158984, “Hypolipidemic, anti-inflammatory, and antineoplastic activity and cytotoxicity of flavonolignans isolated from Hydnocarpus wightiana seeds” (J Nat Prod, 1991)
